In ChEMBL document CHEMBL1135495, “New p-methylsulfonamido phenylethylamine analogues as class III antiarrhythmic agents: design, synthesis, biological assay, and 3D-QSAR analysis” (2002):

Key:
[1] = organism: Cavia porcellus; experiment: Effective concentration for delaying effective refractory period (ERP) 10 ms in guinea pig; format: functional
Summary of the method: (§1)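 Isolated atria, left atria preloaded 10 mN and paced at 1 s⁻¹ with square-wave pulses at twice-threshold voltage. ERP was measured by paired electrical stimulation after a 1 h Tyrode's equilibration with washouts every 15 min. Drug was added cumulatively at 15 min intervals, with final concentrations rising geometrically. ERP was read 10 min after each addition.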

[2] = organism: Cavia porcellus; experiment: (§2) Percent change for delaying effective refractory period (ERP) in guinea pig at 10e-5 M concentration; format: functional; summary of the method: as §1
[3] = organism: Cavia porcellus; experiment: Percent change of force of constriction measured in guinea pig at 10e-5 M concentration; format: functional
Summary of the method: (§3)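 Left atria under 10 mN preload, driven at 1 s⁻¹ by square-wave pulses at twice-threshold voltage. Isometric contractions were recorded via a strain gauge after a 1 h Tyrode's equilibration. Cumulative drug additions were made every 15 min, with final concentrations rising geometrically. The inotropic effect was determined 10 min after each addition.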

[4] = organism: Cavia porcellus; experiment: Percent change in heart rate measured in guinea pig at 10e-5 M concentration; format: functional
Summary of the method: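 Spontaneously beating right atria, with contractions recorded in parallel to give beating rate. Tissue equilibrated 1 h in Tyrode's, washed every 15 min. Drug was added to the bath cumulatively at 15 min intervals in geometrically increasing final concentrations. The chronotropic effect was read 10 min after each addition.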

[5] = organism: Cavia porcellus; experiment: Percent change of force of constriction measured in guinea pig at 10e-5 M concentration; N means No effect.; format: functional; summary of the method: as §3
[6] = organism: Cavia porcellus; experiment: Effective concentration for delaying effective refractory period (ERP) 10 ms in guinea pig; N means No effect at 10E-5 M; format: functional; summary of the method: as §1
[7] = organism: Cavia porcellus; experiment: Percent change for delaying effective refractory period (ERP) in guinea pig at 10e-5 M concentration; N means No effect.; format: functional; summary of the method: as §1
[8] = organism: Cavia porcellus; experiment: as §2; format: functional, organism-based; summary of the method: as §1
[9] = organism: Cavia porcellus; experiment: No effect was observed for ERP at 10x (10e-5) M concentration; N means No effect at 10E-5 M; format: functional; summary of the method: as §1
[10] = organism: Cavia porcellus; experiment: Percent change of force of constriction measured in guinea pig at 10e-5 M concentration; Nf means No effect.; format: functional; summary of the method: as §3

SMILES | C [1] | Delta ERP [2] | Delta FC [3] | Delta HR [4] | N [5] | N [6] | N [7] | N [8] | N [9] | N [10]
CC(=O)N(CCOc1cccc2ccccc12)CCc1ccc(NS(C)(=O)=O)cc1 | 0.05 µM | 58.4% | -37.9% | -46.2% | – | – | – | – | – | –
C=CCN(CCOc1ccc(NS(C)(=O)=O)cc1)CCc1ccc(NS(C)(=O)=O)cc1 | 0.267 µM | 12.4% | – | -5.26% | No effect | – | – | – | – | –
CS(=O)(=O)Nc1ccc(CCN(CCOc2cccc3ccccc23)Cc2ccccc2)cc1 | – | – | 25% | -31.8% | – | No effect | No effect | – | – | –
COc1ccc(CN(CCc2ccc(NS(C)(=O)=O)cc2)C(C)=O)cc1 | – | – | 14.3% | -18.2% | – | No effect | No effect | – | – | –
Cc1ccc(CN(C)CCc2ccc(N(S(C)(=O)=O)S(C)(=O)=O)cc2)cc1 | 0.953 µM | 12.6% | -11.8% | -15.4% | – | – | – | – | – | –
CN(CCc1ccc(NS(C)(=O)=O)cc1)C1CCCCC1 | 4.79 µM | 6.45% | 8.33% | -8% | – | – | – | – | – | –
CC(=O)N(CCOc1ccc(NS(C)(=O)=O)cc1)CCc1ccc(NS(C)(=O)=O)cc1 | 0.021 µM | 16.9% | 17.5% | -20.6% | – | – | – | – | – | –
COc1ccccc1CN(C)CCc1ccc(NS(C)(=O)=O)cc1 | 0.155 µM | 15.6% | 38.3% | -26.7% | – | – | – | – | – | –
COc1ccc(CN(CCc2ccc(NS(C)(=O)=O)cc2)C(=O)c2ccccc2)cc1 | 6.18 µM | 6.33% | 33.3% | -3.7% | – | – | – | – | – | –
CN(CCc1ccc(NS(C)(=O)=O)cc1)Cc1ccc(Cl)cc1 | 2.24 µM | 7.06% | 8.33% | -14.5% | – | – | – | – | – | –
CS(=O)(=O)Nc1ccc(CCN(CCOc2ccc(NS(C)(=O)=O)cc2)S(C)(=O)=O)cc1 | – | – | 16.7% | -18.8% | – | No effect at 10E-5 M | – | No effect at 10E-5 M | – | –
COc1ccc(CN(CCc2ccc(N(S(C)(=O)=O)S(C)(=O)=O)cc2)Cc2ccccc2)cc1 | 0.79 µM | 9.09% | -20% | -27.3% | – | – | – | – | – | –
CS(=O)(=O)Nc1ccc(CCN(CCOc2ccc(NS(C)(=O)=O)cc2)Cc2ccc(Cl)cc2)cc1 | 0.037 µM | 9.29% | 20% | -40.6% | – | – | – | – | – | –
Cc1ccc(CN(CCc2ccc(N(S(C)(=O)=O)S(C)(=O)=O)cc2)Cc2ccccc2)cc1 | 0.62 µM | 5.71% | 25% | 16% | – | – | – | – | – | –
CN(CCc1ccc(NS(C)(=O)=O)cc1)Cc1ccc2c(c1)OCO2 | 0.89 µM | 6.16% | 17.2% | -15.3% | – | – | – | – | – | –
CS(=O)(=O)N(c1ccc(CCN(Cc2ccccc2)Cc2ccccc2)cc1)S(C)(=O)=O | 0.653 µM | 9.56% | – | -16% | No effect | – | – | – | – | –
CS(=O)(=O)Nc1ccc(CCN(Cc2ccccc2)Cc2ccc(Cl)cc2)cc1 | 1.05 µM | 14.5% | 25% | 16% | – | – | – | – | – | –
CS(=O)(=O)Nc1ccc(CCN(CCOc2ccc(NS(C)(=O)=O)cc2)C(=O)c2ccccc2)cc1 | 0.039 µM | 19% | 25% | -28.4% | – | – | – | – | – | –

SMILES | C [1] | Delta ERP [2] | Delta FC [3] | Delta HR [4] | N [5] | N [6] | N [7] | N [8] | N [9] | N [10]
CS(=O)(=O)Nc1ccc(CCNCCOc2ccc(NS(C)(=O)=O)cc2)cc1 [N-DESMETHYLDOFETILIDE] | 0.023 µM | 9.39% | 33.7% | -23.8% | – | – | – | – | – | –
CS(=O)(=O)Nc1ccc(CCN(CCOc2cccc3ccccc23)C(=O)c2ccccc2)cc1 | 8.67 µM | 5.33% | 33.3% | -20% | – | – | – | – | – | –
COc1ccc(CN(C)CCc2ccc(N(S(C)(=O)=O)S(C)(=O)=O)cc2)cc1 | 1.17 µM | 8.7% | 25% | -19.2% | – | – | – | – | – | –
C=CCN(CCOc1cccc2ccccc12)CCc1ccc(NS(C)(=O)=O)cc1 | 0.315 µM | 9.77% | 16.7% | -15.2% | – | – | – | – | – | –
CS(=O)(=O)Nc1ccc(CCN(CCOc2ccc(NS(C)(=O)=O)cc2)CCOc2ccc(NS(C)(=O)=O)cc2)cc1 | 0.383 µM | 13.5% | 20% | -26.7% | – | – | – | – | – | –
COc1ccc(CN(CCc2ccc(NS(C)(=O)=O)cc2)Cc2ccc(Cl)cc2)cc1 | 0.068 µM | 19.3% | 15% | -9.09% | – | – | – | – | – | –
CN(CCc1ccc(NS(C)(=O)=O)cc1)Cc1ccccc1 | 0.372 µM | 12.2% | 16.7% | -20% | – | – | – | – | – | –
CS(=O)(=O)N(c1ccc(CCN(CCOc2cccc3ccccc23)Cc2ccccc2)cc1)S(C)(=O)=O | – | – | 25% | -17.9% | – | – | No effect | – | No effect | –
CN(CCOc1ccc(NS(C)(=O)=O)cc1)CCc1ccc(NS(C)(=O)=O)cc1 [DOFETILIDE] | 0.011 µM | 24% | 17.1% | -30% | – | – | – | – | – | –
C=CCN(CCOc1cccc2ccccc12)CCc1ccc(N(S(C)(=O)=O)S(C)(=O)=O)cc1 | – | – | 16.7% | -8.33% | – | No effect | No effect | – | – | –
CS(=O)(=O)Nc1ccc(CCN(Cc2ccccc2)Cc2ccccc2)cc1 | 0.27 µM | 16.1% | – | -25% | No effect | – | – | – | – | –
COc1ccccc1CN(CCc1ccc(NS(C)(=O)=O)cc1)Cc1ccccc1 | 0.141 µM | 10.9% | -14.3% | -28.2% | – | – | – | – | – | –
CS(=O)(=O)Nc1ccc(CCN(CCOc2ccc(NS(C)(=O)=O)cc2)Cc2ccccc2)cc1 | 0.016 µM | 17.5% | 24.8% | -32% | – | – | – | – | – | –
CN(CCc1ccc(N(S(C)(=O)=O)S(C)(=O)=O)cc1)C1CCCCC1 | 4.39 µM | 6.24% | – | -8.36% | – | – | – | – | – | No effect
CS(=O)(=O)N(c1ccc(CCN(Cc2ccccc2)Cc2ccc3c(c2)OCO3)cc1)S(C)(=O)=O | 0.38 µM | 9.46% | -20% | -18.3% | – | – | – | – | – | –
CN(CCOc1cccc2ccccc12)CCc1ccc(NS(C)(=O)=O)cc1 | 0.293 µM | 20.2% | 20.3% | -28.5% | – | – | – | – | – | –
CN(CCOc1cccc2ccccc12)CCc1ccc(N(S(C)(=O)=O)S(C)(=O)=O)cc1 | 0.203 µM | 12% | – | -20.7% | No effect | – | – | – | – | –
COc1ccc(CN(CCOc2ccc(NS(C)(=O)=O)cc2)CCc2ccc(NS(C)(=O)=O)cc2)cc1 | 0.21 µM | 12.1% | 14.3% | -25.8% | – | – | – | – | – | –
